Tests used:
[1] = target: T1, Tyrosine-protein phosphatase non-receptor type 22 (Homo sapiens, UniProt Q9Y2R2); assay: Inhibition of recombinant LYP (unknown origin) using pNPP as substrate by spectrophotometric method
T1 sequence (Q9Y2R2 whole entry): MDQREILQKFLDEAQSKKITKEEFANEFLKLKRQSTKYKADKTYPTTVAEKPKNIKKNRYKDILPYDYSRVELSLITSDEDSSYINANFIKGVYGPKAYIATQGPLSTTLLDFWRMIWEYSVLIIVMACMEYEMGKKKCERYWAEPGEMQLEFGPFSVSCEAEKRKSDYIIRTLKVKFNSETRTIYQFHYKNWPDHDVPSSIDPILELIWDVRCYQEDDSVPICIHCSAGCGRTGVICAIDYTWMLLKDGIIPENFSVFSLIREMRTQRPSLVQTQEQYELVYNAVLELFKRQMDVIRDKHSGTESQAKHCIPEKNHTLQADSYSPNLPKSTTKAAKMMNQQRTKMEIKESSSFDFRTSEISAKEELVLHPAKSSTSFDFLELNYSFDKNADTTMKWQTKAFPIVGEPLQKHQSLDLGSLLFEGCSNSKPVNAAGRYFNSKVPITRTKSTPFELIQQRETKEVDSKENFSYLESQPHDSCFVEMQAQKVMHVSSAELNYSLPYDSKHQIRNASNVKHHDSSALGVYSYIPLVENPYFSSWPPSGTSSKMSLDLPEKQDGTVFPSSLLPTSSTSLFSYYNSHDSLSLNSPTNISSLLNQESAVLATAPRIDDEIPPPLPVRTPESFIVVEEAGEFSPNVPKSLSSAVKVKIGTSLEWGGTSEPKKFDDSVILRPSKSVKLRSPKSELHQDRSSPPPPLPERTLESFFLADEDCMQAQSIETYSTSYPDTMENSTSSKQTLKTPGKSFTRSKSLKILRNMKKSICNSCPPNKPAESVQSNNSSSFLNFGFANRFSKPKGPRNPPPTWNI
In short: (§1)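 Recombinant PTP prepared in-house, assayed with pNPP substrate in 50 mM 3,3-dimethylglutarate buffer pH 7.0 containing 1 mM EDTA and 150 mM NaCl at 25 °C, in 96-well format. p-Nitrophenol product was quantified by absorbance at 405 nm. Non-enzymatic pNPP hydrolysis was corrected using a no-enzyme control.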

[2] = Selectivity ratio of IC50 for recombinant SHP2 (unknown origin) to IC50 for recombinant Mycobacterium tuberculosis PTPB
[3] = Selectivity ratio of IC50 for recombinant CD45 (unknown origin) to IC50 for recombinant Mycobacterium tuberculosis PTPB
[4] = target: T2, Tyrosine-protein phosphatase non-receptor type 11 (Homo sapiens, UniProt Q06124); assay: Inhibition of recombinant SHP2 (unknown origin) using pNPP as substrate by spectrophotometric method; in short: as §1
T2 sequence (Q06124 whole entry): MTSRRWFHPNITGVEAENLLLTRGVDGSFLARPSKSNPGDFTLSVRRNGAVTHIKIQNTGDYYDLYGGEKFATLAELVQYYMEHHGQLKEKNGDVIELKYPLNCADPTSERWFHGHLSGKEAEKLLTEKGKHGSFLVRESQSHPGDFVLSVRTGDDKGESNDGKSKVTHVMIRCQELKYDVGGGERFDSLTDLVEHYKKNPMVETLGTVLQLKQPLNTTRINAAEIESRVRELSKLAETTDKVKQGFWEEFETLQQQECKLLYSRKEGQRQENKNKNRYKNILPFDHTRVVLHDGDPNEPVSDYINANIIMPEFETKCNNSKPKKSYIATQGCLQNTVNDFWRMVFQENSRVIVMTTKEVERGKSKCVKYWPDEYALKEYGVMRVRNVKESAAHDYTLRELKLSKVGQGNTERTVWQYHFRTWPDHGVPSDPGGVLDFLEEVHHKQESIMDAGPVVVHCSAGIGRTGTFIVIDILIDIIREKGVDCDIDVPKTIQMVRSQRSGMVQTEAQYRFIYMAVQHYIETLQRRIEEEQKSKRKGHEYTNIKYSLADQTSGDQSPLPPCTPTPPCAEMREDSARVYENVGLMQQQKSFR

[5] = target: T3, Tyrosine-protein phosphatase non-receptor type 1 (Homo sapiens, UniProt P18031); assay: Inhibition of recombinant PTP1B (unknown origin) using pNPP as substrate by spectrophotometric method; in short: as §1
T3 sequence (P18031 whole entry): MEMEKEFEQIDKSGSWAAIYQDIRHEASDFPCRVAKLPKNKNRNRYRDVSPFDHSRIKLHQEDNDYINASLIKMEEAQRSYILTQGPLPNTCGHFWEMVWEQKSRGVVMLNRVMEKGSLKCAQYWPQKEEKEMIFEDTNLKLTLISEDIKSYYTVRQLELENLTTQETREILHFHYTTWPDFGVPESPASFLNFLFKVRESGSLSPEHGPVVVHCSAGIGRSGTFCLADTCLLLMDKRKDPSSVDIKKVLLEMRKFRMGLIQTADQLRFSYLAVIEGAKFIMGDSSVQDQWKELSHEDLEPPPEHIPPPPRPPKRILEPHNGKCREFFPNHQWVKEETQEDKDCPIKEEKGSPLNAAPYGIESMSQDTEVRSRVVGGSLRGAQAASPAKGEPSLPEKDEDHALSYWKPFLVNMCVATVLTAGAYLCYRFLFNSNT

[6] = Inhibition of recombinant Mycobacterium tuberculosis PTPB using pNPP as substrate by spectrophotometric method
In short: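 Recombinant enzyme made in-house. Substrate pNPP in 50 mM 3,3-dimethylglutarate buffer, pH 7.0, with 1 mM EDTA and 150 mM NaCl, at 25 °C, screened in 96-well format. p-Nitrophenol product read at 405 nm. Non-enzymatic pNPP hydrolysis was corrected using a control without enzyme.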

[7] = target: Tyrosine-protein phosphatase non-receptor type 13 (Homo sapiens, UniProt Q12923); assay: Inhibition of recombinant FAP1 (unknown origin) using pNPP as substrate by spectrophotometric method; in short: as §1
Tyrosine-protein phosphatase non-receptor type 13, sequence (Q12923 whole entry): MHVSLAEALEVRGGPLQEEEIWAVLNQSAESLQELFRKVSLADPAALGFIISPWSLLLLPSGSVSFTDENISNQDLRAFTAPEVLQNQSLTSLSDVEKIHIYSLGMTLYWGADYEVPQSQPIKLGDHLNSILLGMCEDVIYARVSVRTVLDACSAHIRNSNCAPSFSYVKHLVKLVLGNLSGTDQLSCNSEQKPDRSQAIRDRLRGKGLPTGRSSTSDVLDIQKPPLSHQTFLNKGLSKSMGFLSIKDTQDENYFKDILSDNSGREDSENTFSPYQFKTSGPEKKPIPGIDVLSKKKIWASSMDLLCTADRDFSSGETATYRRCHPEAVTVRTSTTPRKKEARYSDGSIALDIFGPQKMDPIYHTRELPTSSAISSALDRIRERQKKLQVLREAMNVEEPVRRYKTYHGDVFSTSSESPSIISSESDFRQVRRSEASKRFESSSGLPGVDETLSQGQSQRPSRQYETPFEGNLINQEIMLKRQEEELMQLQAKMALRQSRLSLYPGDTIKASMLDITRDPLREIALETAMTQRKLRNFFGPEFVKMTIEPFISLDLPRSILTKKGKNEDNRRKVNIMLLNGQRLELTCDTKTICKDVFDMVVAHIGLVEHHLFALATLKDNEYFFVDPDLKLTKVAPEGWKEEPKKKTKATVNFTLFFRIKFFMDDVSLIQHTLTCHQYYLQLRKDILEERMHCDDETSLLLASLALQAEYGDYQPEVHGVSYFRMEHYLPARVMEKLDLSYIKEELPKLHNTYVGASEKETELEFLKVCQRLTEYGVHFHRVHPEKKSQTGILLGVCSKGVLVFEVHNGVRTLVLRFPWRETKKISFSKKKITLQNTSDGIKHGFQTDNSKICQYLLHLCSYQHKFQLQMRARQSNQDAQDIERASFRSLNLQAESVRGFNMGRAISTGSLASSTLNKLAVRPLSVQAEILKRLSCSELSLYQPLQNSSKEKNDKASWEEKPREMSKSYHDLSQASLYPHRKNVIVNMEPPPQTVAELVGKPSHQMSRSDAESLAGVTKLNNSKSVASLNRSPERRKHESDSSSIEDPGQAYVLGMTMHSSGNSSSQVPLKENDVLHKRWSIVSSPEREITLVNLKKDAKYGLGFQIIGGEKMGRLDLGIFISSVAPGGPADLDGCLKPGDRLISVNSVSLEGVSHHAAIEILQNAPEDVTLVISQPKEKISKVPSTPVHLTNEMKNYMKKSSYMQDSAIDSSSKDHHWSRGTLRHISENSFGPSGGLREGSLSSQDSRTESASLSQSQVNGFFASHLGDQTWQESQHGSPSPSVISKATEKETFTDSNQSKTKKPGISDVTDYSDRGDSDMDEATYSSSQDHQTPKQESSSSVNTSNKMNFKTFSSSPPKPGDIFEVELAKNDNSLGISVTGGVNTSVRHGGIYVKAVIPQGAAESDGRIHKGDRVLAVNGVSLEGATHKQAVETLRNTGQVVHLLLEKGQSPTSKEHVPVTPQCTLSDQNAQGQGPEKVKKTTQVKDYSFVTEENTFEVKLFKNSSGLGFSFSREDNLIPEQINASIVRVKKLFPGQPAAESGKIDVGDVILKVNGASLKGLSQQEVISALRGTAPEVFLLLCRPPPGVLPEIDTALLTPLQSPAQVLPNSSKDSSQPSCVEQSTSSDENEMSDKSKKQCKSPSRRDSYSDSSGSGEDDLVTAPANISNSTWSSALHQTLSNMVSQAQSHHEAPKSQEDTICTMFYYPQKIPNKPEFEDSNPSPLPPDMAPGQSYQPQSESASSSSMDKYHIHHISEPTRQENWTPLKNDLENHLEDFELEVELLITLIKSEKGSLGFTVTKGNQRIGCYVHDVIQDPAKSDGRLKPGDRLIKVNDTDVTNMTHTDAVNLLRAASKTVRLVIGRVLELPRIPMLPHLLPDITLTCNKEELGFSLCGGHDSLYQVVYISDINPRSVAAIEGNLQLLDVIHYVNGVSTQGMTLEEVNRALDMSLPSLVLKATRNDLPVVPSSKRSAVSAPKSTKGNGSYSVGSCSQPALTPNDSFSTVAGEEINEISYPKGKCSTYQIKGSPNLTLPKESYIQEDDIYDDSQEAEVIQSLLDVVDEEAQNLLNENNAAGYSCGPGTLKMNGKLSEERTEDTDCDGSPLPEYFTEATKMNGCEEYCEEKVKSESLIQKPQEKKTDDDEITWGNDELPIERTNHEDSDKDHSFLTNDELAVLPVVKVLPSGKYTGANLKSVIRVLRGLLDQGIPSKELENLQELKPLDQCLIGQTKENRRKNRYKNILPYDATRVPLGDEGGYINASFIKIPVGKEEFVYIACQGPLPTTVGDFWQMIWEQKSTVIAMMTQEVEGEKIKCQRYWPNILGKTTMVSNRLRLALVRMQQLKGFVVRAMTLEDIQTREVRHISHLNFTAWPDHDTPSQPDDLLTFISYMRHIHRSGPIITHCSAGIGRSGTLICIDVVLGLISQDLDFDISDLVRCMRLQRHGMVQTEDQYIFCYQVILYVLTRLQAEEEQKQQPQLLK

SMILES: Cc1ccc(S(=O)(=O)NNC(=O)COc2ccc3cc(C(O)(C(F)(F)F)C(F)(F)F)c(O)cc3c2)cc1
- IC50 [1]: 15.4 µM
- Ratio IC50 [2]: > 7
- Ratio IC50 [3]: > 7
- IC50 [4]: 20.3 µM
- IC50 [5]: > 20 µM
- IC50 [6]: 2300 nM
- IC50 [7]: 14.9 µM
